Results taken from ChEMBL document CHEMBL1817631, “Synthesis and characterization of tritylthioethanamine derivatives with potent KSP inhibitory activity” (Bioorg Med Chem, 2011).
Activity calls are given as the source filed them. The rule behind the calls is not given here.

Experiments:
[1] = biological target: T1, Kinesin-like protein Klp61F (Drosophila melanogaster) (UniProt P46863); assay: Inhibition of Drosophila melanogaster Klp61F in S2 cells at 100 uM up to 7 hrs by immunofluorescence analysis; assay type: cell-based
T1 sequence (whole entry): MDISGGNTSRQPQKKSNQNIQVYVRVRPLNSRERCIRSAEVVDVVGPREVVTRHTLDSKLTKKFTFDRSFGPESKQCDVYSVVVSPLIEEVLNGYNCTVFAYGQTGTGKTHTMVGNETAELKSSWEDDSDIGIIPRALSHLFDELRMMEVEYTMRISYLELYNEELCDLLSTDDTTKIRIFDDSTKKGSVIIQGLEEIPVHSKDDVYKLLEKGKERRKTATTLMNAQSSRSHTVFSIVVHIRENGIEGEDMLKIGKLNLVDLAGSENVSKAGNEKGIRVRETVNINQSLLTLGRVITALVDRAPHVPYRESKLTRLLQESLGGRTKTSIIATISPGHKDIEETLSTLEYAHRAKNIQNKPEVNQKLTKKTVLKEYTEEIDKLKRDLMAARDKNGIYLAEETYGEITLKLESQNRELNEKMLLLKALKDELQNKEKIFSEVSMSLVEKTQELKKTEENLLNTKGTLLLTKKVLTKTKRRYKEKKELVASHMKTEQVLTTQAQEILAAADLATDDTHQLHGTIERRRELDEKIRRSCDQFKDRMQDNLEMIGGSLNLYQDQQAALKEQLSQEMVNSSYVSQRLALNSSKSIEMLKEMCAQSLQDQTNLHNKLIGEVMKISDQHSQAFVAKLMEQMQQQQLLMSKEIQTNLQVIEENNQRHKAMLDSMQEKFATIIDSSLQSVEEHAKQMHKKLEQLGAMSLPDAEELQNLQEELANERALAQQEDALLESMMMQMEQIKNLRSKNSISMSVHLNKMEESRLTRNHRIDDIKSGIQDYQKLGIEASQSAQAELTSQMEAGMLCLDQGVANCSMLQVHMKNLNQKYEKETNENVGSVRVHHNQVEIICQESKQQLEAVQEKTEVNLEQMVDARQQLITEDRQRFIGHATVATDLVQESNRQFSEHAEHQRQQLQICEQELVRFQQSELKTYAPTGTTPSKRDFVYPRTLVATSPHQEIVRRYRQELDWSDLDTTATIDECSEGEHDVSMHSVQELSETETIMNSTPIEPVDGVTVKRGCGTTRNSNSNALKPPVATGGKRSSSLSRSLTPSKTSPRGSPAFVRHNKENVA
In short: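 Drosophila S2 cells were exposed to compound over a three-log concentration range up to 100 μM, with treatments extending up to 7 h. Bipolar spindle formation was scored by immunofluorescence.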

HeLa [2] = assay: Inhibition of bipolar spindle formation in human HeLa cells at 1 uM; assay type: functional, cell-based
In short: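 HeLa cells were grown in MEM with Earle's BSS, 10% FBS, sodium bicarbonate and pyruvate at 37°C in 5% CO2. They were exposed to compound in DMSO for 4 h, with 0.1% DMSO as carrier control. Cells were fixed in −20°C methanol and immunostained for tubulin, with DNA counterstained. Bipolar spindle formation was scored in 100 mitotic cells per condition.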

UACC-62 = assay: Growth inhibition of human UACC62 cells; assay type: functional
SK-MEL-28 = assay: Growth inhibition of human SK-MEL-28 cells; assay type: functional
SF-295 = assay: Growth inhibition of human SF295 cells; assay type: functional
HCT-15 = assay: Growth inhibition of human HCT15 cells; assay type: functional
[3] = Growth inhibition of human […] cells; assay type: functional
Malme-3M = assay: Growth inhibition of human MALME-3M cells; assay type: functional
SN12C = assay: Growth inhibition of human SN12C cells; assay type: functional
786-0 = assay: Growth inhibition of human 786-0 cells; assay type: functional
U-251 = assay: Growth inhibition of human U251 cells; assay type: functional
TK-10 = assay: Growth inhibition of human TK10 cells; assay type: functional
IGROV-1 = assay: Growth inhibition of human IGROV1 cells; assay type: functional
EKVX = assay: Growth inhibition of human EKVX cells; assay type: functional
SK-MEL-2 = assay: Growth inhibition of human SK-MEL-2 cells; assay type: functional
UO-31 = assay: Growth inhibition of human UO31 cells; assay type: functional
SNB-75 = assay: Growth inhibition of human SNB75 cells; assay type: functional
LOX IMVI = assay: Growth inhibition of human LOXIMVI cells; assay type: functional
M14 = assay: Growth inhibition of human M14 cells; assay type: functional
UACC-257 = assay: Growth inhibition of human UACC257 cells; assay type: functional
SR = assay: Growth inhibition of human SR cells; assay type: functional
K562 = assay: Growth inhibition of human K562 cells; assay type: functional
SK-OV-3 [4] = assay: Growth inhibition of human SKOV3 cells; assay type: functional
SF-268 = assay: Growth inhibition of human SF268 cells; assay type: functional
[5] = biological target: Kinesin-like protein KIF11 (Homo sapiens, UniProt P52732); assay: Inhibition of human recombinant microtubule-activated KSP motor domain ATPase activity after 10 mins by end-point assay
NCI-H522 = assay: Growth inhibition of human NCI-H522 cells; assay type: functional
A549 = assay: Growth inhibition of human A549 cells; assay type: functional
NCI-H322M = assay: Growth inhibition of human NCI-H322M cells; assay type: functional
SK-MEL-5 = assay: Growth inhibition of human SK-MEL-5 cells; assay type: functional
CCRF-CEM = assay: Growth inhibition of human CCRF-CEM cells; assay type: functional
HCC 2998 = assay: Growth inhibition of human HCC2998 cells; assay type: functional
SW-620 = assay: Growth inhibition of human SW620 cells; assay type: functional
ACHN = assay: Growth inhibition of human ACHN cells; assay type: functional
HCT-116 = assay: Growth inhibition of human HCT116 cells; assay type: functional
OVCAR-4 = assay: Growth inhibition of human OVCAR4 cells; assay type: functional
MOLT-4 = assay: Growth inhibition of human MOLT4 cells; assay type: functional
SK-OV-3 [6] = assay: Ratio of GI50 for human M14 cells to GI50 for human SK-OV-3 cells; assay type: functional
SNB-19 = assay: Growth inhibition of human SNB19 cells; assay type: functional
NCI-H226 = assay: Growth inhibition of human NCI-H226 cells; assay type: functional
NCI-H23 = assay: Growth inhibition of human NCI-H23 cells; assay type: functional
SF-539 = assay: Growth inhibition of human SF539 cells; assay type: functional
CAKI-1 = assay: Growth inhibition of human Caki1 cells; assay type: functional
HT-29 = assay: Growth inhibition of human HT-29 cells; assay type: functional
COLO 205 = assay: Growth inhibition of human COLO205 cells; assay type: functional
OVCAR-3 = assay: Growth inhibition of human OVCAR3 cells; assay type: functional
HeLa [7] = assay: Effect on interphase microtubule organization in human HeLa cells at 1 uM; assay type: functional, cell-based
In short: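 HeLa cells were grown in MEM/Earle's BSS with 10% FBS at 37 °C and 5% CO2, then treated 4 h with 1 μM compound or 0.1% DMSO carrier. Cells were fixed in 100% MeOH at −20 °C and blocked in PBS-5% BSA. They were stained overnight at 4 °C with mouse anti-tubulin and for DNA, then imaged by epifluorescence with structured illumination.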

OVCAR-5 = assay: Growth inhibition of human OVCAR5 cells; assay type: functional
HOP-62 = assay: Growth inhibition of human HOP62 cells; assay type: functional
OVCAR-8 = assay: Growth inhibition of human OVCAR8 cells; assay type: functional
HL-60(TB) = assay: Growth inhibition of human HL-60(TB) cells; assay type: functional
[8] = Inhibition of bipolar spindle formation in Strongylocentrotus purpuratus eggs; assay type: functional, Egg
In short: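 S. purpuratus eggs (gametes released with 0.5M KCl) were fertilized in artificial seawater with 2 mM 3-amino triazole and stripped of envelopes 20 min post-fertilization. They were then cultured with 0.1% DMSO or inhibitor at 100 nM–100 μM, fixed at first mitosis and stained for microtubules and DNA. 100 cells per condition were scored for bipolar spindles to derive EC50.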

HeLa [9] = assay: Induction of KSP depletion in human HeLa cells after 4 hrs by immunofluorescence analysis; assay type: functional, cell-based
In short: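 HeLa cells were treated 4 h across a concentration series of compound in DMSO, then fixed in 100% MeOH at −20 °C. They were probed overnight at 4 °C with mouse anti-KSP and rabbit anti-EB1 to mark microtubules, with Alexa Fluor secondaries and DNA counterstain. KSP (green channel) images were taken at equivalent exposure times.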

Sequence of Kinesin-like protein KIF11 (P52732 whole entry, the tested form may be a part): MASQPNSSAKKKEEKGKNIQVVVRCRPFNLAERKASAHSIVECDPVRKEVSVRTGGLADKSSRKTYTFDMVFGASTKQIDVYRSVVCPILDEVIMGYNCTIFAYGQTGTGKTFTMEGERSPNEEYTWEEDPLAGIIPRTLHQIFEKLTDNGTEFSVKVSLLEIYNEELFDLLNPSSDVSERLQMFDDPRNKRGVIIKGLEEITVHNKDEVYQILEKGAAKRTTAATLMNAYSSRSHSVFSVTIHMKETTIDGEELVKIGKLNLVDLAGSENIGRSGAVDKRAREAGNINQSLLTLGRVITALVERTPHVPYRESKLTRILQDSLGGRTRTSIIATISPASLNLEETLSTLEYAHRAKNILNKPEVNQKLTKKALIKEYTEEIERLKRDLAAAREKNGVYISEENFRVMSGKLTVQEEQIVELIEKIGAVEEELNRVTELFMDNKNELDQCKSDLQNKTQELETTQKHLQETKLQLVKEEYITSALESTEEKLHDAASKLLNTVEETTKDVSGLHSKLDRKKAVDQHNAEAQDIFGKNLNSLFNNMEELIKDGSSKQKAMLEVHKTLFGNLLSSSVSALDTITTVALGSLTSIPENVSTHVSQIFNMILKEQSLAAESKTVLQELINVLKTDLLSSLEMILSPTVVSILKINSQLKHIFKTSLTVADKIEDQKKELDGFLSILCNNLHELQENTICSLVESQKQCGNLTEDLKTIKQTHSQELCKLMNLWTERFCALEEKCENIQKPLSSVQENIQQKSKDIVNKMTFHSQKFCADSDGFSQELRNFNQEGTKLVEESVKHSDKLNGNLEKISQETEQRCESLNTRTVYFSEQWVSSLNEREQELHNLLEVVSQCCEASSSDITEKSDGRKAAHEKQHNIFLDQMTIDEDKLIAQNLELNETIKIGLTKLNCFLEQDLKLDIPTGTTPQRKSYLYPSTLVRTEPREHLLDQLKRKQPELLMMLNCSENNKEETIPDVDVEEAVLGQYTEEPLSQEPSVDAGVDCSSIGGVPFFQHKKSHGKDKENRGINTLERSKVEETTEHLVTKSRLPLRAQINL

COc1ccc(C(SC[C@@H](N)CO)(c2ccccc2)c2ccccc2)cc1
inhibition [1]: inactive

COc1ccc(C(SCCN)(c2ccccc2)c2ccccc2)cc1
inhibition (HeLa [2]): Active
GI50 (UACC-62): 400 nM
GI50 (SK-MEL-28): 640 nM
GI50 (SF-295): 180 nM
GI50 (HCT-15): 50 nM
GI50 [3]: 310 nM
GI50 (Malme-3M): 220 nM
GI50 (SN12C): 130 nM
GI50 (786-0): 400 nM
GI50 (U-251): 50 nM
GI50 (TK-10): 1560 nM
GI50 (IGROV-1): 150 nM
GI50 (EKVX): 390 nM
GI50 (SK-MEL-2): 60 nM
GI50 (UO-31): 500 nM
GI50 (SNB-75): 600 nM
GI50 (LOX IMVI): 500 nM
GI50 (M14): 30 nM
GI50 (UACC-257): 700 nM
GI50 (SR): 130 nM
GI50 (K562): 40 nM
GI50 (SK-OV-3 [4]): 80 nM
GI50 (SF-268): 150 nM
IC50 [5]: 136 nM
GI50 (NCI-H522): 40 nM
GI50 (A549): 100 nM
GI50 (NCI-H322M): 60 nM
GI50 (SK-MEL-5): 50 nM
GI50 (CCRF-CEM): 160 nM
GI50 (HCC 2998): 240 nM
GI50 (SW-620): 70 nM
GI50 (ACHN): 690 nM
GI50 (HCT-116): 40 nM
GI50 (OVCAR-4): 1400 nM
GI50 (MOLT-4): 500 nM
RatioGI50 (SK-OV-3 [6]): 1250
GI50 (SNB-19): 340 nM
GI50 (NCI-H226): 1740 nM
GI50 (NCI-H23): 510 nM
GI50 (SF-539): 250 nM
inhibition [1]: inactive
GI50 (CAKI-1): 190 nM
GI50 (HT-29): 350 nM
GI50 (COLO 205): 210 nM
GI50 (OVCAR-3): 150 nM
Activity (HeLa [7]): inactive
GI50 (OVCAR-5): 570 nM
GI50 (HOP-62): 660 nM
GI50 (OVCAR-8): 120 nM

CCOC(=O)C1=C(C)NC(=S)NC1c1cccc(O)c1 (centres undefined) [MONASTROL]
GI50 (UACC-62): 39800 nM
GI50 (SK-MEL-28): 79400 nM
GI50 (HCT-15): 39800 nM
GI50 [3]: 31600 nM
GI50 (SN12C): 39800 nM
GI50 (TK-10): 100000 nM
GI50 (UO-31): 100000 nM
GI50 (SNB-75): 39800 nM
GI50 (LOX IMVI): 79400 nM
GI50 (M14): 25100 nM
GI50 (NCI-H322M): 39800 nM
GI50 (SK-MEL-5): 39800 nM
GI50 (HCC 2998): 39800 nM
GI50 (SW-620): 39800 nM
GI50 (ACHN): 79400 nM
GI50 (SNB-19): 79400 nM
GI50 (SF-539): 50100 nM
GI50 (HT-29): 79400 nM
GI50 (HL-60(TB)): 25100 nM
GI50 (OVCAR-5): 79400 nM

COc1ccc(C(SC[C@@H](N)C(=O)O)(c2ccccc2)c2ccccc2)cc1
inhibition [1]: inactive

COc1ccc(C(SC[C@H](N)C(=O)O)(c2ccccc2)c2ccccc2)cc1
inhibition [1]: inactive

N[C@@H](CSC(c1ccccc1)(c1ccccc1)c1ccccc1)C(=O)O [S-TRITYL-L-CYSTEINE]
EC50 [8]: ≥ 100000 nM
GI50 (UO-31): 100000 nM
GI50 (SK-OV-3 [4]): 100000 nM
GI50 (NCI-H226): 100000 nM
Activity (HeLa [9]): Dose-dependent effect
inhibition [1]: inactive
GI50 (OVCAR-5): 100000 nM
